The list is not random: actives were taken first. Their share in the collection is about 1.8%.
Platelet DG rel: inhibitors of platelet dense granule secretion, primary screen, cell-based, MLPCN, human platelets; human platelet-rich plasma, SFLLRN dense granule ATP release, luminescence; inhibition, %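 (compounds screened at 7.5 µM in platelet-rich plasma)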; actives 0.22% (n = 300,000);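 active = mean replicate score, as percent of positive control, at or above 50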
Wee1 stabilizer: Wee1 degradation inhibitors, primary screen, cell-based, HeLa, Wee1K328M-luciferase, luminescence; HeLa Luc-Wee1K328M stability; 100% = proteasome inhibitor MG132 effect; Wee1-like protein kinase (Homo sapiens), P30291; AID 1321, 2008; reporter increase, % at 5 µM; actives 1.2% (n = 220,000);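 active = activation above the mean of all tested compounds plus 3 SD, set per screening run, cut at about 8.8% in these data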;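 note: cells exposed to compound for 20 h before luminescence read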
thrombin 1536: human alpha-thrombin inhibitors, primary screen, counter-screen for coagulation protease inhibitor project, biochemical, 1536-well, fluorogenic AMC substrate. Boc-VPR-AMC fluorogenic substrate cleavage. inhibition, % at 5 µM. actives 0.26% (n = 220,000). AID 1046, 2008;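 active = inhibition at or above 40%; inactive = inhibition below 40%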
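System – human alpha-thrombin protein · Reagent – Boc-VPR-AMC substrate, 15 µM final · Compound – 5 µM single dose in 0.2% DMSO · Schedule – reaction at room temperature · Technique – AMC fluorescence at 355 nm excitation and 460 nm emission · Read-out basis – % inhibition relative to enzyme controls and enzyme-free blanks · Control set – no-compound enzyme wells and no-enzyme blanks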
FXIa inh: human FXIa protease inhibitors, primary screen, biochemical, 1536-well | Coagulation factor XI (Homo sapiens), P03951 | inhibition, % at 5 µM | actives 0.14% (n = 220,000) | purified FXIa, Boc-Glu-Ala-Arg-AMC fluorogenic substrate;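 active = inhibition of at least 40%; inactive = inhibition below 40%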;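 note: fluorescence of freed AMC excited at 355 nm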
hK5 inh: human KLK5 protease inhibitors, primary screen, biochemical, 1536-well; Kallikrein-5 (Homo sapiens), Q9Y337; recombinant hK5, fluorogenic AMC substrate cleavage; inhibition, % at 5 µM; actives 0.59% (n = 210,000); AID 873, 2007;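 active = inhibition of 40% or more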
Target sequence (Q9Y337 67-293 limits assumed): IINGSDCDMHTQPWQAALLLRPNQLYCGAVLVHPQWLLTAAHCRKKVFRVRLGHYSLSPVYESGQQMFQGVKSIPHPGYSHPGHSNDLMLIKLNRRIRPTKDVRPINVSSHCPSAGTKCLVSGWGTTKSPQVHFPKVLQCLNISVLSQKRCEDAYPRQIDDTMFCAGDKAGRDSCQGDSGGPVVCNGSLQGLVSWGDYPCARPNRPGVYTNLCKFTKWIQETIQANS
FXIIa inh 1536: human FXIIa protease inhibitors, primary screen, biochemical, 1536-well; inhibition, % at 5 µM; actives 0.3% (n = 220,000); purified FXIIa, Boc-QGR-AMC fluorogenic substrate, 2 h; in the data active = inhibition above about 40%
Numbers stand for hits; 0 = inactive; - = no result given.

SMILES	Platelet DG rel	Wee1 stabilizer	thrombin 1536	FXIa inh	hK5 inh	FXIIa inh 1536
COc1ccc(CCNC(=O)CSc2nc3ccsc3c(=O)n2CC2CCC(C(=O)O)CC2)cc1OC (stereo not drawn)	0	-	-	-	-	-
Cc1ccc(NC(=O)CN(c2cc(C)cc(C)c2)S(=O)(=O)c2c(C)noc2C)nc1	0	0	0	0	40.4	0
Cc1ccc(NC(=O)COC(=O)/C=C/c2cccs2)c(C)c1	0	0	0	0	0	0
CCN1/C(=C/c2ccc3cccc(C)c3[n+]2CC)Sc2ccccc21	0	0	0	0	50.7	0
O=C(Nc1ccc(CN2CCS(=O)(=O)CC2)cc1)c1ccc(F)cc1	0	9.7	0	0	0	0
CCOc1ccc(NC(=O)Cn2cncc2-c2ccc([N+](=O)[O-])cc2)cc1	0	0	0	0	41	0
Cc1ccccc1OCCn1cc(C(=S)N2CCCC2)c2ccccc21	0	0	-	-	-	-
CC(C)c1ccc(NC(=S)N2CCN(S(=O)(=O)c3ccccc3)CC2)cc1	0	-	-	-	-	-
COC(=O)CSc1nnc(Cc2ccccc2)n1-c1ccc(C)cc1	0	0	0	0	0	0
COc1ccc(CNCc2c(F)cccc2F)cc1OC	0	-	-	-	-	-
Clc1ccc(CO/N=C2\CCCc3nonc32)c(Cl)c1	0	0	0	0	0	0
CCCCc1cc(=O)oc2c(C)c(OCc3nn[nH]n3)ccc12	0	0	0	0	0	0
CCN(CC)CCCNCC(=O)Nc1ccc(OC)c(Cl)c1	0	0	0	0	42	0
O=C(O)COn1c(-c2ccccc2)nc2ccc([N+](=O)[O-])cc21	0	11	0	0	0	0
COc1ccccc1CNC(=O)C(NS(=O)(=O)c1ccc2c(c1)OCCO2)C(C)C (stereo not drawn)	0	0	0	0	0	0
CS(=O)(=O)c1ncc(Cl)c(C(=O)Nc2ccc3ccccc3c2)n1	79.4	0	0	0	0	0
Cc1ccc2[nH]c3c(=O)n(CCC4=CCCCC4)cnc3c2c1	0	0	0	0	0	0
COc1ccc2c(=O)cc(-c3ccccc3F)oc2c1	-	9.4	0	0	0	0
O=C(CSc1nnnn1C1CCCCC1)NCc1cccs1	0	11	0	0	0	0
CCC(=O)OCCn1c(=O)c2cc3c(=O)n(CCOC(=O)CC)c(=O)c3cc2c1=O	-	0	0	0	0	54.1
CCN1CCCc2cc(CN(CCN3CCOCC3)C(=S)Nc3ccc(OC)c(OC)c3)ccc21	0	0	0	0	0	0
O=C1/C(=C/N(C(=O)c2ccco2)c2ccc(Cl)cc2)Sc2ccccc21	0	9.4	0	0	0	0
CCS(=O)(=O)N1CCC(C(=O)NCCCOC)CC1	0	10	0	0	0	0
Cc1cc(NC(=O)CSCC(=O)Nc2ccccc2N2CCCCC2)no1	50	-	-	-	-	-
CCC(NC(=O)c1ccc2nc(Cc3ccc(OC)cc3)oc2c1)c1ccncc1 (stereo not drawn)	0	-	-	-	-	-
SMILES	Platelet DG rel	Wee1 stabilizer	thrombin 1536	FXIa inh	hK5 inh	FXIIa inh 1536
CSCC(C)N1CCC(CO)(CCc2ccccc2)CC1 (stereo not drawn)	0	10.0	0	0	-	0
CCOC(=O)C1(CCCc2ccccc2)CCN(C(=O)c2cnc(C)cn2)CC1	0	0	0	0	0	0
Nc1nc2ccccc2n1CCOc1ccc(F)cc1	0	-	-	-	-	-
O=C(CCNC(=O)c1ccccc1Cl)Nc1nccs1	0	0	0	0	0	0
CC1CC(c2ccccc2)NS(=O)(=O)O1 (stereo not drawn)	0	-	-	-	-	-
COc1ccc(Cl)cc1NC(=O)CSc1nnc(Cc2ccc(C)cc2)c(=O)[nH]1	0	-	-	-	-	-
Cc1ccc(CNC(=O)Cn2cnc(S(=O)(=O)N3CCC(C)CC3)c2)o1	0	-	-	-	-	-
COc1cc(Cl)c(C)cc1NC(=O)CSC	0	0	0	0	0	43
CCC(C(=O)NC1CCCC1)N(C(=O)Cn1nnc(-c2ccc(C)o2)n1)c1cnc2ccccc2c1 (stereo not drawn)	0	9.8	0	0	0	0
CCOC(=O)N1CCN(C(=O)c2cccn3c(=O)c4sccc4nc23)CC1	-	10	0	0	0	0
CC(C)(C)c1ccc(OCCC(=O)Nc2ccc(N3CCOCC3)cc2N2CCOCC2)cc1	0	-	-	-	-	-
CCc1ccc(NC2CC(=O)N(c3ccc(OC)cc3OC)C2=O)cc1 (stereo not drawn)	-	0	43	0	0	0
CC(C)(C)C(=O)NC(=S)Nc1ccccc1C(N)=O	0	10.7	0	0	0	0
Cc1[nH]n2c(=O)cc(C(C)(C)C)nc2c1-c1ccccc1	0	9.1	0	0	0	0
Cc1cc(OCC(=O)N2CCOCC2)ccc1NC(=O)c1ccccc1C	0	-	-	-	-	-
CCOc1ccccc1NC(=O)NC1(C(=O)NCc2cccnc2)CCCCC1	0	-	-	-	-	-
COC(=O)Cc1c(C)nc2nc(-c3ccc(Cl)cc3)[nH]n2c1=O	0	0	0	0	0	0
COc1cc(N2CCCC2)c(OC)cc1/C=C(/C#N)c1ccc(Br)cc1	0	0	0	0	50	0
CCOc1ccc(OCC(=O)Nc2nccs2)cc1	69.0	0	-	0	0	0
COc1ccc(C)cc1Nc1nc(N)c2ccccc2n1	0	-	-	-	-	-
Fc1ccc(N2CCN(c3cnc4ccccc4n3)CC2)cc1	0	-	-	-	-	-
O=C(CCCn1c(=S)[nH]c2cc3c(cc2c1=O)OCO3)N1CCN(c2ccccc2)CC1	0	0	0	0	130	0
CC(=O)NN1C(=O)/C(=C\c2ccccc2)SC1=S	0	0	0	0	88.5	0
CCOC(=O)c1cn(Cc2ccccc2)nc1-c1ccccc1	0	-	-	-	-	-
O=C(O)CSCCOc1ccc(OCCSCC(=O)O)cc1	0	10	0	0	0	0
SMILES	Platelet DG rel	Wee1 stabilizer	thrombin 1536	FXIa inh	hK5 inh	FXIIa inh 1536
Cc1ccc(C(=O)Nc2cccc(C(=O)N3CCOCC3)c2)cc1Cl	0	-	-	-	-	-
CC(C)c1ccc(NC(=O)COc2ccccn2)cc1	0	0	88.8	0	0	0
O=C(O)c1ccc(/C=C2\SC(=S)N(Nc3ccccc3)C2=O)cc1	0	0	0	49.3	0	41.3
O=C1c2ccccc2C(Nc2ccc3c(c2)OCCO3)N1c1ccccn1 (stereo not drawn)	0	0	0	0	50.9	0
CCOC(=O)c1cnn(-c2ccc([N+](=O)[O-])cc2)c1N	0	0	0	0	0	0
COc1ccc(C(=O)N/C(=C\c2ccc3c(c2)OCO3)C(=O)Nc2cccc(C(=O)O)c2)cc1	0	0	0	0	0	0
